Measurements: ChEMBL document CHEMBL4177555, “Mycobacterium tuberculosis lysine-ɛ-aminotransferase a potential target in dormancy: Benzothiazole based inhibitors” (Bioorg Med Chem, 2017)
In brackets after ≈: the same amount, converted by molar mass. Activity calls are given as the source filed them. The calls are words filed in the database; no cut-off is given here.

Key:
[1] = Growth inhibition of mouse RAW264.7 cells at 50 ug/ml after 48 hrs by MTT assay relative to control; format: cell-based; details: read-out: GI
Procedure, shortened: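 RAW 264.7 mouse macrophages exposed to compound at 50 µg/ml for 48 h. Viability read as MTT conversion to formazan.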

[2] = system: Mycobacterium tuberculosis; experiment: Antibacterial activity against replicative stage Mycobacterium tuberculosis H37Rv after 7 days by MABA; format: functional; details: 168 h
Procedure, shortened: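 MABA run in duplicate. H37Rv from fresh LJ medium grown in 7H9/OADC at 37 °C to McFarland no.1, then diluted 1:25 as inoculum. Compounds tested in serial dilutions. After 7 days, alamar blue/Tween 80 (1:1) added and plates re-incubated overnight.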

[3] = molecular target: T1, L-lysine-epsilon aminotransferase (Mycobacterium tuberculosis, UniProt P9WQ77); experiment: Inhibition of Mycobacterium tuberculosis LAT using L-lysine as substrate by spectroscopic method
T1 sequence (P9WQ77 whole entry): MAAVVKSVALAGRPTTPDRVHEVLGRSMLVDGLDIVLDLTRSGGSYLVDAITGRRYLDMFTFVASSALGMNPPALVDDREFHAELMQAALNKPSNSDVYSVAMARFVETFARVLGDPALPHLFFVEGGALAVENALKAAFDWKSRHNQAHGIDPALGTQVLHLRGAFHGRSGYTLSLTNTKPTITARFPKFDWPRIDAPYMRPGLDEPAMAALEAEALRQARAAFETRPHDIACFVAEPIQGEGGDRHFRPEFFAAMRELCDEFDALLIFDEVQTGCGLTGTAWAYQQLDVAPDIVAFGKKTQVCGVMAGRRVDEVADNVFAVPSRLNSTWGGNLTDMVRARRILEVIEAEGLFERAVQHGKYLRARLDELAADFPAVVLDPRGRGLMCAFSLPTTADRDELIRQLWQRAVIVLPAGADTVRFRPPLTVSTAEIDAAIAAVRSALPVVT
Procedure, shortened: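 Purified recombinant MTB LAT incubated 1 h at 37 °C in 200 mM phosphate pH 7.2 with 1.5 mM L-lysine, 1.5 mM α-ketoglutarate and 15 µM pyridoxal 5-phosphate, with compounds at several concentrations. Stopped with 10% TCA in ethanol. Products read as o-aminobenzaldehyde adduct at 465 nm and at 280 nm.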

[4] = system: Mycobacterium tuberculosis; experiment: Antibacterial activity against Mycobacterium tuberculosis H37Rv nutrient starvation model assessed as log reduction in bacterial colonies at 10 ug/ml measured after 7 days by MPN assay; format: functional
Procedure, shortened: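 H37Rv grown in 7H9/OADC to OD 0.8–1.0, washed twice, then held in PBS in sealed bottles at 37 °C for 6 weeks. Starved aliquots exposed to compound at 10 µg/ml for 7 days. Persisters enumerated by MPN assay.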

[5] = system: Mycobacterium tuberculosis; experiment: Antibacterial activity against non-replicative stage Mycobacterium tuberculosis H37Rv; format: functional, organism-based
[6] = system: Mycobacterium tuberculosis; experiment: Antibacterial activity against Mycobacterium tuberculosis H37Rv infected in 3D culture of human PBMC assessed as colony forming units treated for 4 days measured after 3 days; format: functional
Procedure, shortened: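 PBMCs at 5x10^5 cells/well in collagen–fibronectin ECM (pH 7.0), infected with H37Rv at MOI 0.1, grown in RPMI with 20% human serum at 37 °C/CO2. Granulomas treated 4 days, then with or without Rif for 3 more days. Collagenase release, Triton X-100 lysis, 7H10 plating, cfu counted after 4 weeks.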

[7] = system: Mycobacterium tuberculosis; experiment: Antibiofilm activity against Mycobacterium tuberculosis assessed as log reduction in bacterial count at 10 ug/ml measured after 7 days by MPN assay; format: functional
Procedure, shortened: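 MTB inoculated 1:100 in Sauton's medium, sealed and grown 5 weeks at 37 °C to form a mature biofilm. Compound added to the medium (n=4) for 7 days. Tween-80 0.1% added, cells washed in PBS/10% glycerol/0.05% Tween-80 and homogenised. Persisters compared with solvent control by MPN assay.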

Mycobacterium marinum [8] = experiment: Antibacterial activity against Mycobacterium marinum ATCC BAA-535 infected in Zebra fish assessed as log reduction in bacterial counts at 5 mg/kg, po administered for 7 days by MPN assay; format: functional
Procedure, shortened: (§1)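 Adult zebrafish (n=6 per group) infected intraperitoneally with M. marinum ATCC BAA-535 grown at 30 °C in 7H9 broth (about 0.75 million bacteria). From day 7 after infection, drug given orally by micropipette for 7 days. Fish then homogenised, tissue taken up in 7H9 broth, and bacterial counts read by MPN assay.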

Mycobacterium marinum [9] = experiment: Antibacterial activity against Mycobacterium marinum ATCC BAA-535 infected in Zebra fish assessed as log reduction in bacterial counts at 10 mg/kg, po administered for 7 days by MPN assay; format: functional; procedure, shortened: as §1

N#C/C(=C\c1ccc(OCC(=O)O)cc1)c1nc2ccccc2s1
inhibition at 48 h, 50 ug/ml [1]: 12.7% | MIC [2]: 4.64 µM (≈ 1.56 µg/mL) | IC50 [3]: 3.08 µM | log(activity) [4]: 2.8 | Activity [5]: Active

N#C/C(=C\c1ccc2c(c1)OCO2)c1nc2ccccc2s1
inhibition at 48 h, 50 ug/ml [1]: 45.7% | MIC [2]: 81.7 µM (≈ 25 µg/mL) | IC50 [3]: 66 µM

N#C/C(=C\c1ccccc1OCC(=O)O)c1nc2ccccc2s1
inhibition at 48 h, 50 ug/ml [1]: 52.3% | MIC [2]: 2.32 µM (≈ 0.78 µg/mL) | IC50 [3]: 53.8 µM

N#C/C(=C\c1ccc(F)cc1)c1nc2ccccc2s1
inhibition at 48 h, 50 ug/ml [1]: 10.6% | MIC [2]: 89.3 µM (≈ 25 µg/mL) | IC50 [3]: 4.11 µM

N#C/C(=C\c1ccc(-c2ccc(C(=O)O)cc2)s1)c1nc2ccccc2s1
inhibition at 48 h, 50 ug/ml [1]: 5.64% | MIC [2]: 2.01 µM (≈ 0.781 µg/mL) | IC50 [3]: 6.72 µM | Activity [5]: Active

N#C/C(=C\c1ccc([N+](=O)[O-])s1)c1nc2ccccc2s1
inhibition at 48 h, 50 ug/ml [1]: 60.3% | MIC [2]: > 79.9 µM | IC50 [3]: 54.8 µM

N#C/C(=C\c1ccc(-c2ccc(C(=O)O)cc2)o1)c1nc2ccccc2s1
inhibition at 48 h, 50 ug/ml [1]: 15.2% | MIC [2]: > 67.2 µM | IC50 [3]: 14.1 µM

CO[C@H]1/C=C/O[C@@]2(C)Oc3c(C)c(O)c4c(O)c(c(/C=N/N5CCN(C)CC5)c(O)c4c3C2=O)NC(=O)/C(C)=C\C=C\[C@H](C)[C@H](O)[C@@H](C)[C@@H](O)[C@@H](C)[C@H](OC(C)=O)[C@@H]1C [RIFAMPIN]
inhibition at 48 h, 50 ug/ml [1]: 23.5% | MIC [2]: 0.5 µM (≈ 0.411 µg/mL) | Activity [6]: 3.3 ×10⁵ CFU | log(activity) [4]: 1.3 | log(activity) [7]: 2

NNC(=O)c1ccncc1 [ISONIAZID]
inhibition at 48 h, 50 ug/ml [1]: 93.2% | MIC [2]: 0.4 µM (≈ 0.0549 µg/mL) | log(activity) [4]: 1.2 | log(activity) (Mycobacterium marinum [8]): 2.8 | log(activity) [7]: 1.9

N#C/C(=C\c1ccc(-c2cccc(C(=O)O)c2)o1)c1nc2ccccc2s1
inhibition at 48 h, 50 ug/ml [1]: 3.12% | MIC [2]: > 67.2 µM | IC50 [3]: 3.74 µM

N#C/C(=C\c1ccc(-c2cccc(C(=O)O)c2)s1)c1nc2ccccc2s1
inhibition at 48 h, 50 ug/ml [1]: 18.9% | MIC [2]: 64.4 µM (≈ 25 µg/mL) | IC50 [3]: 5.73 µM | log(activity) [4]: 2.9 | log(activity) [7]: 2.1

COc1cc(/C=C(\C#N)c2nc3ccccc3s2)cc(OC)c1OC
inhibition at 48 h, 50 ug/ml [1]: 12.6% | MIC [2]: > 71 µM | IC50 [3]: 64.9 µM

N#C/C(=C\c1ccc[nH]1)c1nc2ccccc2s1
inhibition at 48 h, 50 ug/ml [1]: 56.4% | MIC [2]: > 99.6 µM | IC50 [3]: 17 µM

N#C/C(=C\c1cccs1)c1nc2ccccc2s1
inhibition at 48 h, 50 ug/ml [1]: 17.3% | MIC [2]: > 93.3 µM | IC50 [3]: 92.6 µM

COc1ccc(/C=C(\C#N)c2nc3ccccc3s2)cc1OC
inhibition at 48 h, 50 ug/ml [1]: 32.5% | MIC [2]: > 77.6 µM | IC50 [3]: 61.4 µM

N#C/C(=C\c1ccc(-c2cc(C(=O)O)cc(C(=O)O)c2)o1)c1nc2ccccc2s1
inhibition at 48 h, 50 ug/ml [1]: 14.4% | MIC [2]: 60.1 µM (≈ 25 µg/mL) | IC50 [3]: 1.15 µM | log(activity) [4]: 2.8

N#C/C(=C\c1ccc(OCc2ccccc2)cc1)c1nc2ccccc2s1
inhibition at 48 h, 50 ug/ml [1]: 22.8% | MIC [2]: 68 µM (≈ 25 µg/mL) | IC50 [3]: 47.9 µM

N#C/C(=C\c1c[nH]c2ccccc12)c1nc2ccccc2s1
inhibition at 48 h, 50 ug/ml [1]: 45.7% | MIC [2]: > 83.1 µM | IC50 [3]: 37.9 µM

N#C/C(=C\c1ccc(O)cc1O)c1nc2ccccc2s1
inhibition at 48 h, 50 ug/ml [1]: 45.7% | MIC [2]: 10.6 µM (≈ 3.12 µg/mL) | IC50 [3]: 23.2 µM

N#C/C(=C\c1ccco1)c1nc2ccccc2s1
inhibition at 48 h, 50 ug/ml [1]: 47.3% | MIC [2]: 49.6 µM (≈ 12.5 µg/mL) | IC50 [3]: 16.2 µM

COc1c(N2C[C@@H]3CCCN[C@@H]3C2)c(F)cc2c(=O)c(C(=O)O)cn(C3CC3)c12 [MOXIFLOXACIN]
log(activity) (Mycobacterium marinum [9]): 2.7 | log(activity) [4]: 2.2 | log(activity) [7]: 1.8

N#C/C(=C\c1ccc(O)cc1)c1nc2ccccc2s1
inhibition at 48 h, 50 ug/ml [1]: 2.26% | MIC [2]: > 89.9 µM | IC50 [3]: 10.4 µM

COc1cc(/C=C(\C#N)c2nc3ccccc3s2)ccc1O
inhibition at 48 h, 50 ug/ml [1]: 34.8% | MIC [2]: 20.3 µM (≈ 6.26 µg/mL) | IC50 [3]: 7.83 µM

N#C/C(=C\c1ccc([N+](=O)[O-])o1)c1nc2ccccc2s1
inhibition at 48 h, 50 ug/ml [1]: 19.6% | MIC [2]: > 84.2 µM | IC50 [3]: 19.6 µM | log(activity) [4]: 2.8
